The source made the active and inactive calls. The rule behind the calls is not given here.

For series [1], the system named is Mus musculus. Nature of the series: Agonist activity at TrkB receptor in C57BL/J6 mouse brain assessed as Akt phosphorylation at serine 473 in hippocampus at 1 mg/kg, po after 4 hrs by ELISA. The format is functional, organism-based. Also on record: dose 1 mg/kg. The method in brief: (§1)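 Male C57BL/6 mice, two months old, received a single 1 mg/kg oral dose, with saline controls. Brain was taken at set time points and lysed. Phospho-Akt S473 was measured by sandwich ELISA on 20 μg lysate: overnight capture at 4°C, detection antibody, HRP secondary and TMB, read at 450 minus 650 nm. Two replicate experiments, one-way ANOVA against control.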
For orientation: In an ELISA, binding on a coated surface is turned into a signal by an enzyme label.

For series [2], the system named is Mus musculus. Nature of the series: Agonist activity at TrkB receptor in C57BL/J6 mouse brain assessed as TrkB phosphorylation at tyrosine 816 in hippocampus at 1 mg/kg, po after 4 hrs by immunoblotting analysis. Also on record: dose 1 mg/kg. It counts as functional, organism-based. The gist of the method:
(§2)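 Male C57BL/6 mice, two months old, received a single 1 mg/kg oral dose, with saline controls. Brain or hippocampus was collected 4 h later (time-course samples at various times). Homogenates were ultracentrifuged and 40 μg supernatant was immunoblotted for p-TrkB, p-Akt and p-MAPK.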
For orientation: In western blotting, separated proteins are transferred to a membrane and probed.

The target of series [3] is BDNF/NT-3 growth factors receptor (Rattus norvegicus) (UniProt Q63604). Nature of the series: Agonist activity at TrkB receptor in E17 rat embryo primary neurons assessed as TrkB phosphorylation at tyrosine 817 at 500 nM after 15 mins by immunoblotting analysis. It counts as functional. The gist of the method:
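Primary cortical cultures from E17 rat embryos were exposed to 500 nM for 15 min. Lysates were immunoblotted for p-TrkB and p-Akt (20 μg per lane). Two replicate experiments.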

Series [4] relates to Mus musculus. Nature of the series: AUC (infinity) in mouse at 1 mg/kg, iv by HPLC analysis. It counts as ADME, organism-based, Plasma. Also on record: time infinity, dose 1 mg/kg, route intravenous. Conditions: in vivo. The method in brief:
(§3)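 Mice of 20–30 g, 6–8 weeks old, dosed i.v. or orally. Blood was drawn at 3, 10, 30, 60, 120, 240, 360 and 480 min into lithium-heparin tubes, spun at 2500 × g for 15 min at 4°C within 1 h and stored at −20°C. Plasma was analysed by HPLC, 3 mice per time point. AUC was calculated by the linear/log trapezoidal method.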

Series [5] relates to Mus musculus. Nature of the series: Agonist activity at TrkB receptor in C57BL/J6 mouse brain assessed as MAPK phosphorylation in hippocampus at 1 mg/kg, po after 4 hrs by immunoblotting analysis. Also on record: dose 1 mg/kg. The format is functional, organism-based. The method in brief:
as §2

Series [6] deals with Mus musculus. Nature of the series: Volume of distribution at steady state in mouse at 1 mg/kg, iv by HPLC analysis. It counts as ADME, organism-based. Also on record: dose 1 mg/kg, route intravenous. The following applies: in vivo. The gist of the method: (§4)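 Mice (20–30 g, 6–8 weeks old) were dosed i.v. or orally. Blood was drawn into lithium-heparin tubes at 3, 10, 30, 60, 120, 240, 360 and 480 min, with 3 mice per time point. Plasma was separated at 2500 × g for 15 min at 4°C within 1 h and stored at −20°C. Samples were analysed by HPLC, and AUC was calculated by the linear/log trapezoidal method.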

In series [7] the test system is Mus musculus. In words: Volume of distribution in mouse at 1 mg/kg, iv by HPLC analysis. It counts as ADME, organism-based. Also on record: dose 1 mg/kg, route intravenous. The following applies: in vivo. The method in brief: as §4
Series [8] relates to Mus musculus. In words: Agonist activity at TrkB receptor in C57BL/J6 mouse brain assessed as Akt phosphorylation at serine 473 in hippocampus at 1 mg/kg, po after 4 hrs by immunoblotting analysis. It counts as functional, organism-based. Also on record: dose 1 mg/kg. The method in brief:
as §2

Series [9] has as its system Mus musculus. In words: AUC last in mouse at 1 mg/kg, iv by HPLC analysis. It counts as ADME, organism-based, Plasma. Also on record: time 0 - last, dose 1 mg/kg, route intravenous. The following applies: in vivo. The gist of the method:
as §3

For series [10], the system named is Mus musculus. In words: Elimination half life in mouse at 1 mg/kg, iv by HPLC analysis. The format is ADME, organism-based. Also on record: dose 1 mg/kg, route intravenous. The following applies: in vivo. The gist of the method:
as §3

The test system of series [11] is HepG2. In words: Genotoxicity in human HepG2 cells assessed as induction of DNA lesion at 100 uM after 24 hrs by comet assay. Conditions: hepg2, 24 h. It counts as toxicity, cell-based. The gist of the method:
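HepG2 cells were exposed to 100 μM for 24 h, with etoposide as positive control. Cells were embedded in agarose, lysed 2 h at 4°C at pH 10, unwound 40 min in alkali at pH >13 and electrophoresed at 25 V for 30 min at 4°C. After ethidium bromide staining, comet-tail nuclei were counted in >100 cells per field. Three independent experiments, one-way ANOVA.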

Series [12] deals with HepG2. In words: Genotoxicity in human HepG2 cells assessed as micronuclei formation at 50 uM after 24 hrs by DAPI staining. It counts as toxicity, cell-based. Conditions: hepg2, 24 h. The method in brief:
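HepG2 cells were exposed to 50 μM for 24 h, with benzo(a)pyrene as positive control. Cells were swollen in hypotonic KCl/NaCl for 10 min at 37°C, fixed in methanol/acetic acid 3:1 and stained with DAPI at 2 μg/ml. Three independent experiments, one-way ANOVA.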

The test system of series [13] is HepG2. In words: Cytotoxicity against human HepG2 cells assessed as cell death upto 100 uM after 24 hrs by LDH assay. It counts as cell-based. Conditions: hepg2, 24 h. The gist of the method: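 HepG2 cells were exposed to a range of concentrations up to 100 μM for 24 h, and cytotoxicity was measured by LDH release. n=3.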
Series [14] relates to Mus musculus. In words: Agonist activity at TrkB receptor in C57BL/J6 mouse brain assessed as Akt phosphorylation at serine 473 at 1 mg/kg, po after 1 hr by ELISA. The format is functional, organism-based. Also on record: dose 1 mg/kg. The method in brief:
as §1

Series [15] deals with Mus musculus. Nature of the series: Agonist activity at TrkB receptor in C57BL/J6 mouse brain assessed as Akt phosphorylation at serine 473 at 1 mg/kg, po by immunoblotting analysis. Also on record: dose 1 mg/kg. The format is functional, organism-based. The gist of the method:
as §2

For series [16], the system named is Mus musculus. In words: Agonist activity at TrkB receptor in C57BL/J6 mouse brain assessed as Akt phosphorylation at serine 473 at 1 mg/kg, po after 4 hrs by ELISA. The format is functional, organism-based. Also on record: dose 1 mg/kg. The gist of the method:
as §1

Series [17] concerns Mus musculus. In words: Antidepressant activity in C57BL/J6 mouse assessed as reduction of immobility at 5 mg/kg, po administered qd for 21 days recorded in last 4 mins by forced swim test. The format is functional, organism-based. Also on record: dose 5 mg/kg. The method in brief:
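Male C57BL/6J mice, 2–3 months old, were gavaged daily for 21 days with drug (5 or 2.5 mg/kg) or saline and adapted to the test room for 2 days. With no preswim, each mouse was placed for 6 min in a 16-cm cylinder of 24 °C water, 14 cm deep. Immobility in the last 4 min was scored blind and compared by unpaired t-test (n=6 or 8).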

Series [18] concerns Mus musculus. Nature of the series: Agonist activity at TrkB receptor in C57BL/J6 mouse brain assessed as TrkB phosphorylation at tyrosine 816 in cortex at 5 mg/kg, po administered qd for 21 days by immunoblotting analysis. The format is functional, organism-based. Also on record: dose 5 mg/kg.
Series [19] deals with Mus musculus. Nature of the series: Agonist activity at TrkB receptor in C57BL/J6 mouse brain assessed as Akt phosphorylation at serine 473 at 1 mg/kg, po after 8 hrs by ELISA. Also on record: dose 1 mg/kg. It counts as functional, organism-based. The gist of the method: as §1
The subject of series [20] is Mus musculus. Nature of the series: Agonist activity at TrkB receptor in C57BL/J6 mouse brain assessed as TrkB phosphorylation at tyrosine 706 at 1 mg/kg, po by immunoblotting analysis. The format is functional, organism-based. Also on record: dose 1 mg/kg. The method in brief: as §2
The subject of series [21] is Mus musculus. Nature of the series: Agonist activity at TrkA receptor in C57BL/J6 mouse brain assessed as TrkA phosphorylation at tyrosine 794 in cortex at 5 mg/kg, po administered qd for 21 days by immunoblotting analysis. Also on record: dose 5 mg/kg. The format is functional, organism-based.
The test system of series [22] is Mus musculus. In words: Agonist activity at TrkB receptor in C57BL/J6 mouse brain assessed as Akt phosphorylation at serine 473 at 1 mg/kg, po after 8 hrs by ELISA relative to control. The format is functional. The gist of the method:
as §1

The test system of series [23] is Mus musculus. In words: Antidepressant activity in C57BL/J6 mouse assessed as increase in locomotion at 5 mg/kg, po qd for 21 days tested on day 22 by locomotor activity assay. Also on record: dose 5 mg/kg. The format is functional, organism-based. The gist of the method: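 Male C57BL/6J mice were gavaged with 5 mg/kg/day or saline vehicle for 21 days. On day 22, ambulation (consecutive photobeam breaks) was recorded in automated chambers for 2 h in 30-min intervals. n=6, two-way ANOVA.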

Sequence of BDNF/NT-3 growth factors receptor (Rattus norvegicus) (Q63604 whole entry): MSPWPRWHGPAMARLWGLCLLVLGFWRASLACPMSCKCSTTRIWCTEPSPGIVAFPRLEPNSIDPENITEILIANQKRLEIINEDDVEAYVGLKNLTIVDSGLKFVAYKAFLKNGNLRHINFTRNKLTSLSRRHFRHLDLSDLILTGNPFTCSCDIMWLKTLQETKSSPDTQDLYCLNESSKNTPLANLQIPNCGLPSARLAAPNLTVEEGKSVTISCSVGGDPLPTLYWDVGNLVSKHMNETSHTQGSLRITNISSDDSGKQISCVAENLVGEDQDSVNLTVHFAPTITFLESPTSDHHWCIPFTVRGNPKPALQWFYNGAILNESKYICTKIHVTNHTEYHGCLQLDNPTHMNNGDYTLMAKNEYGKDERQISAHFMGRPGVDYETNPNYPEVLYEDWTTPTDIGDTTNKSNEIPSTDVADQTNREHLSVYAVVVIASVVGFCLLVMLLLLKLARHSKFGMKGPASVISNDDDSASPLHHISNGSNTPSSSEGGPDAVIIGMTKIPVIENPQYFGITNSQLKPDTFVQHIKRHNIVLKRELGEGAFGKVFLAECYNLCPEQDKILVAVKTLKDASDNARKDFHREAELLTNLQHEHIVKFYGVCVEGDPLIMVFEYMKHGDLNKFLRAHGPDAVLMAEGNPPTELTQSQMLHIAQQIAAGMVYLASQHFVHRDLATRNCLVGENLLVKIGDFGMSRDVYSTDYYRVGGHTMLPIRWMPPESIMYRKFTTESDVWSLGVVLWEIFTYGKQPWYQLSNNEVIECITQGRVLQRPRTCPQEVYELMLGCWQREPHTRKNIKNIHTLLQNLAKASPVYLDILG

Take `O=c1cc(-c2ccc(F)cc2)[nH]c2c(O)c(O)ccc12`: the result in [1] and in [2] was Active. Further, the result in series [3] was inactive.
As for `Br.CN(C)c1ccc(-c2cc(=O)c3ccc(O)c(O)c3o2)cc1`, the outcome in [1], in series [2], in series [5], in [8] and in series [3] was Active. In addition, the exposure (AUC) (as a rule, concentration integrated over time) in series [4] was found to be 5943 ng·min/mL. For the same compound, the Vdss – broadly, the apparent volume that relates the amount in the body to the concentration in plasma or blood – in [6] is 0.803 L/kg. For the same compound, the Vz (commonly the apparent volume that relates the amount in the body to the concentration in plasma or blood) in series [7] came to 2.117 L/kg. Moreover, the AUClast in series [9] turned out to be 5930 ng·min/mL. Moreover, the “beta t1/2” value in [10] came out at 9 min.
Turning to `O=c1cc(-c2ccc(N3CCCC3)cc2)oc2c1ccc1nc[nH]c12`, the Activity result in series [11], in series [12] and in series [13] was “Non-toxic” each time.
With `O=c1cc(-c2ccccc2)oc2c(O)c(O)cc(F)c12`, the outcome in series [1], in series [2] and in [3] was Active.
Consider `O=c1cc(-c2ccccc2)[nH]c2c(O)c(O)ccc12`, for which the outcome in [1] and in series [2] was Active. Further, the outcome in series [3] was inactive.
Regarding `O=c1c(F)c(-c2ccccc2)oc2c(O)c(O)ccc12`, the outcome in [1], in series [2] and in series [3] was Active.
`O=c1cc(-c2cncnc2)oc2c(O)c(O)ccc12`: the outcome in series [1], in [2] and in series [3] was Active.
`c1ccc2c(c1)cc1ccc3cccc4ccc2c1c34`: in series [12], the Activity entry is reported as “Toxic”.
Regarding `CN(C)c1ccc(-c2cc(=O)c3c(F)cc(O)c(O)c3o2)cc1`, the outcome in [1], in [2] and in series [3] was Active.
With `CN(C)c1cccc(-c2cc(=O)c3ccc(O)c(O)c3o2)c1`, the outcome in series [1], in series [2] and in [3] was Active.
Turning to `O=c1c(F)c(-c2cccc(O)c2)oc2c(O)c(O)ccc12`, the outcome in [1], in series [2], in [14], in [17], in series [18] and in [3] was Active. The result in series [15], in series [16], in series [19], in series [20] and in series [21] was inactive.
As to `CN(C)c1ccc(-c2cc(=O)c3ccc4nc[nH]c4c3o2)cc1`, the Activity in series [22] is 250%; in series [11], “Toxic”; in series [15] (TDE = time-dependent effect), “tde”; in [12], “Non-toxic”; in series [20] (TDE = time-dependent effect) it was “tde”; in series [13] it was “Non-toxic”. In addition, the result in series [1], in series [2], in series [5], in series [17], in [23] and in [18] was Active. Besides, the result in series [8] and in series [3] was Active. Further, the outcome in series [21] was inactive.
With `O=c1cc(-c2ccc(F)cc2)oc2c(O)c(O)ccc12`, the outcome in series [3] was inactive.

For the origin of these results see ChEMBL document CHEMBL2203249, “Optimization of a small tropomyosin-related kinase B (TrkB) agonist 7,8-dihydroxyflavone active in mouse models of depression” (J Med Chem, 2012).
